This passage reports EC50 and Efficacy results from ChEMBL document CHEMBL2396539, “Asymmetric synthesis of the four diastereoisomers of a novel non-steroidal farnesoid X receptor (FXR) agonist: role of the chirality on the biological activity” (Bioorg Med Chem, 2013).

The target in one assay is T1, Bile acid receptor (Homo sapiens, UniProt Q96RI1).
T1 sequence (Q96RI1 whole entry): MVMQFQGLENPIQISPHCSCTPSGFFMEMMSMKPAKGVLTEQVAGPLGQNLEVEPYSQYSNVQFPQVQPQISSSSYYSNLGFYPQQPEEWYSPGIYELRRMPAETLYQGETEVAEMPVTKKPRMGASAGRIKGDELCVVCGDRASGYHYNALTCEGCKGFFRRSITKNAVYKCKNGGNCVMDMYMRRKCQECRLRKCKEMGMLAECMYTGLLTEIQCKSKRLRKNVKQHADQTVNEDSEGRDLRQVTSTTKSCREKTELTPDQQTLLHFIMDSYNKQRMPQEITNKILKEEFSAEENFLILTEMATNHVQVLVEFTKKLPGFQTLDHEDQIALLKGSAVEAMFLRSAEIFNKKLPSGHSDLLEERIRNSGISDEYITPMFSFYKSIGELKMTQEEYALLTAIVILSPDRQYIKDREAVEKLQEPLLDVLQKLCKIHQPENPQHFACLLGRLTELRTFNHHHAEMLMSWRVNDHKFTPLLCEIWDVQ
The assay can be described thus: Agonist activity at GST-tagged human FXR LBD assessed as recruitment of biotinylated SRC-1 peptide after 30 mins by AlphaScreen assay. The method in brief:
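Human FXR ligand-binding domain fused to GST was incubated with the ligand at increasing concentrations together with biotinylated SRC-1 peptide. Ligand-dependent recruitment of the coactivator peptide was read out by AlphaScreen. Where tested, compounds were single diastereoisomers or a mixture of syn- and anti-couples.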

Assay [1] addresses T2, Bile acid receptor (Homo sapiens) (UniProt Q96RI1).
T2 sequence (whole entry): T1 sequence (Q96RI1 whole entry)
The assay can be described thus: Agonist activity at GST-tagged human FXR LBD assessed as recruitment of biotinylated SRC-1 peptide after 30 mins by AlphaScreen assay relative to CDCA. A general note: Bead proximity is the source of the signal in Alpha formats.

The structures appear in SMILES notation.

For orientation: EC50 means the concentration at which the effect is half-maximal. As to `Cc1ccccc1-n1nc(C)c2c1NC(=O)CS[C@H]2c1ccc(Oc2ccccc2)cc1` (racemic), the EC50 on Bile acid receptor is 14 µM. In addition, the Efficacy in assay [1] is 8%.
Turning to `Cc1ccccc1-n1nc(C)c2c1NC(=O)[C@@H](C)S[C@@H]2c1ccc(Oc2ccccc2)cc1`, the EC50 on Bile acid receptor was over 150 µM.
Still for that read-out and setting: then `Cc1ccccc1-n1ncc2c1NC(=O)[C@H](C)S[C@@H]2c1ccc(Oc2ccccc2)cc1` (racemic), with over 150 µM; and `Cc1ccccc1-n1nc(C)c2c1NC(=O)[C@H](C)S[C@@H]2c1ccc(Oc2ccccc2)cc1` [listing 1 of 2 here], with 1.4 µM.
Take `CCc1nn(-c2ccccc2C)c2c1[C@@H](c1ccc(Oc3ccccc3)cc1)S[C@@H](C)C(=O)N2` (racemic): the EC50 on Bile acid receptor amounted to 2 µM. Further, the Efficacy in assay [1] was found to be 140%.
On to `Cc1ccccc1-n1nc(C)c2c1NC(=O)[C@H](C)S[C@@H]2c1ccc(Oc2ccccc2)cc1` (racemic) [listing 1 of 2 here], for which the EC50 on Bile acid receptor was 3 µM.
For the compound `CCC1SC(c2ccc(Oc3ccccc3)cc2)c2c(C)nn(-c3ccccc3C)c2NC1=O` (mixture of isomers), the concentration for a half-maximal effect (EC50) at Bile acid receptor was 3 µM. Further, in assay [1], the Efficacy turned out to be 35%.
For `Cc1ccccc1-n1nc(C)c2c1NC(=O)[C@H](C)S[C@@H]2c1ccc(Oc2ccccc2)cc1` [listing 2 of 2 here], the Efficacy in assay [1] is 130%.
Same read-out and setting: the value for `Cc1ccccc1-n1nc(C)c2c1NC(=O)[C@H](C)S[C@@H]2c1ccc(Oc2ccccc2)cc1` (racemic) [listing 2 of 2 here] was 150%.
Consider `Cc1ccccc1-n1nc(C)c2c1NC(=O)[C@H](C)S[C@H]2c1ccc(Oc2ccccc2)cc1`, for which the EC50 at Bile acid receptor is over 150 µM.
The same measure, in the same setting: then `Cc1ccccc1-n1nc(C)c2c1NC(=O)[C@@H](C)S[C@H]2c1ccc(Oc2ccccc2)cc1`, with over 150 µM; and `CCC[C@@H]1S[C@H](c2ccc(Oc3ccccc3)cc2)c2c(C)nn(-c3ccccc3C)c2NC1=O` (racemic), with over 150 µM.
